Laboratory results from ChEMBL document CHEMBL1156424, “Withaferin a strongly elicits IkappaB kinase beta hyperphosphorylation concomitant with potent inhibition of its kinase activity” (J Biol Chem, 2007).
The source made the active and inactive calls. The calls are words filed in the database; no cut-off is given here.

Assays:
[1] = (§1) Inhibition of TNF-induced NF-kappaB-mediated IL6 promoter expression in mouse L929sA cells by luciferase reporter gene assay; type: cell-based
In short: (§2)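 Stably transfected mouse L929sA cells carrying p(IL-6κB)350hu.IL6P-luc+ (NFκB-responsive elements in front of a minimal IL-6 promoter), pretreated 1 h with compound over a concentration range, then given 2000 IU/ml TNF for 6 h. Luciferase in lysates was normalized to co-expressed β-galactosidase (chemiluminescent) and protein.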

Mus musculus [2] = test: Reduction of IL6 protein level in ip dosed zymosan-induced C57BL/6J mouse inflamed paw model measured 6 hrs after zymosan challenge; type: functional, organism-based
In short: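 Mice (six per group) pretreated ip with 0.5 mg/mouse in Me2SO, DEX 150 µg/mouse or Me2SO 60 µl/mouse, 30 min before footpad zymosan. Blood drawn by retro-orbital sinus puncture under isoflurane 6 h after zymosan; IL-6 quantified by 7TD1 cell growth-stimulation bioassay. Groups compared with control by ANOVA, p<0.05 significant.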

Mus musculus [3] = test: Antiinflammatory activity against ip dosed zymosan-induced C57BL/6J mouse inflamed paw model assessed as effect on paw swelling administered 30 mins before zymosan challenge; type: functional, organism-based
In short: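 Male/female not stated; 8-week-old C57BL/6J mice, 10 per group. 60 µl ip of 0.5 mg/mouse in Me2SO (vehicle group: Me2SO alone; DEX 150 µg/mouse as comparator), then 30 min later zymosan (15 mg/ml in PBS) sc into right footpad, left footpad uninjected. Thickness of both footpads measured by caliper at 6, 12, 24 and 48 h; read-out is injected minus non-injected difference.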

[4] = target: T1, Inhibitor of nuclear factor kappa-B kinase subunit beta (Mus musculus) (UniProt O88351); test: Induction of IKK-beta-mediated IkappaBalpha degradation in TNF-stimulated mouse L929sA cells at 2.8 ug/ml by Western blot
T1 sequence (whole entry): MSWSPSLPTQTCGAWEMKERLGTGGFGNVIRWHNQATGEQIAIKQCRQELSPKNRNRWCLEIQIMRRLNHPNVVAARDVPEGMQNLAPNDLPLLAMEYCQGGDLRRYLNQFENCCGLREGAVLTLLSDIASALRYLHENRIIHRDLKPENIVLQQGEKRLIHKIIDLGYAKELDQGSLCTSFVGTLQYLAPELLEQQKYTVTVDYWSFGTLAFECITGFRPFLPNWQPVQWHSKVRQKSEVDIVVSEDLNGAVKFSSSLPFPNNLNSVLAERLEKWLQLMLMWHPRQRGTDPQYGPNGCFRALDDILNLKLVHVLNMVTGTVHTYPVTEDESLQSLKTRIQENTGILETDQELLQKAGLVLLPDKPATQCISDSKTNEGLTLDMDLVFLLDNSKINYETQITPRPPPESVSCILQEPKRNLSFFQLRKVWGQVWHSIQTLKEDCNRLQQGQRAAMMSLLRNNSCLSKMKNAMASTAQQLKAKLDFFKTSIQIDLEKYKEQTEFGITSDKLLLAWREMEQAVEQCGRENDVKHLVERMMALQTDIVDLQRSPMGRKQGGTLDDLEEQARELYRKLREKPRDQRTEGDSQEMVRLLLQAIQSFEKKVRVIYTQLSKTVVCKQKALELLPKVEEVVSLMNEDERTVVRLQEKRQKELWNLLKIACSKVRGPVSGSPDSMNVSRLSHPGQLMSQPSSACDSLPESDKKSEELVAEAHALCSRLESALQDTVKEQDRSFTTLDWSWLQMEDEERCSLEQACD

[5] = target: T1, Inhibitor of nuclear factor kappa-B kinase subunit beta (Mus musculus); test: Induction of IKK-beta-hyperphosphorylation in TNF-stimulated mouse L929sA cells at 2.8 ug/ml by Western blot
L929sA [6] = test: as §1; type: cell-based; in short: as §2
[7] = target: T1, Inhibitor of nuclear factor kappa-B kinase subunit beta (Mus musculus); test: Reversal of induction of IKK-beta-hyperphosphorylation in TNF-stimulated mouse L929sA cells at 2.8 ug/ml in presence of 5 mM dithiothreitol
L929sA [8] = test: Reversal of inhibition of TNF-induced NFkappaB/DNA binding in mouse L929sA cells at 2.8 ug/ml in presence of 250 uM dithiothreitol by electrophoretic mobility shift assay; type: cell-based
In short: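 L929sA cells co-treated 1 h with 2.8 µg/ml and 250 µM DTT, then 2000 IU/ml TNF for 30 min. Equal protein from total extracts incubated 25 min with a 32P-labeled NFκB-specific oligonucleotide (labeled with [α-32P]dCTP by Klenow) for EMSA.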

**Q.** With C=C1C(=O)O[C@@H]2C[C@@H](C)[C@@H]3C=CC(=O)[C@@]3(C)[C@@H](O)[C@H]12 [HELENALIN] as the compound, how does the IC50 [1] read?
**A.** Its IC50 is 2.5 µM.

**Q.** Which results are given for C[C@@H]1C[C@H]2[C@@H]3CCC4=CC(=O)C=C[C@]4(C)[C@@]3(F)[C@@H](O)C[C@]2(C)[C@@]1(O)C(=O)CO?
**A.** Activity (Mus musculus [2]): Active; Activity (Mus musculus [3]): Active

**Q.** With CC1=C(CO)C(=O)OC([C@@H](C)C2CCC3C4C(CC[C@@]32C)[C@@]2(C)C(=O)C=CC[C@]2(O)[C@H]2O[C@@H]42)C1 (some centres not stated) as the compound, how does the IC50 [1] read?
**A.** The IC50 was 90 µM.

**Q.** What about the Activity [4] of the same compound?
**A.** The Activity was “inactive”.

**Q.** What about the Activity [5] of the same compound?
**A.** Its Activity is “inactive”.

**Q.** With CC1=C(CO)C(=O)O[C@@H]([C@@H](C)[C@H]2CC[C@H]3[C@@H]4C[C@H]5O[C@]56[C@@H](O)C=CC(=O)[C@]6(C)[C@H]4CC[C@]23C)C1 [WITHAFERIN A] as the compound, how does the IC50 [1] read?
**A.** Its IC50 is 0.25 µM.

**Q.** And the Efficacy (L929sA [6])?
**A.** The Efficacy was 95%.

**Q.** And the Activity [7]?
**A.** The Activity was “Active”.

**Q.** And the Activity (Mus musculus [2])?
**A.** Its Activity is “Active”.

**Q.** What about the Activity [4] of the same compound?
**A.** The Activity was “Active”.

**Q.** And the Activity [5]?
**A.** The Activity was “Active”.

**Q.** What about the Activity (L929sA [8]) of the same compound?
**A.** The Activity was “Active”.

**Q.** What about the Activity (Mus musculus [3]) of the same compound?
**A.** The Activity was “Active”.

**Q.** Which IC50 [1] does the source give for CC1=C(C)C(=O)O[C@@H]([C@](C)(O)[C@H]2CC[C@H]3[C@@H]4[C@@H]5O[C@@H]5[C@@]5(O)CC=CC(=O)[C@]5(C)[C@H]4CC[C@]23C)C1 [WITHANOLIDE A] here?
**A.** The IC50 was 50 µM.

**Q.** What about the Activity [4] of the same compound?
**A.** The Activity was “inactive”.

**Q.** What about the Activity [5] of the same compound?
**A.** The Activity was “inactive”.
